Measurements as given in article PMC5338039 (Biochemistry, 2017).
Entries after “also recorded” stand apart in the source; their conditions may differ.

Tests used:
Assay type in all cases: cell-based
[1] = target: GPR55 Y3.32F (Homo sapiens, UniProt Q9Y2T6, Y101F); test: SRE luciferase assay, Y3.32F mutant; details: Y3.32F
Procedure, shortened: (§1)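 HA-tagged human GPR55 (WT or sequence-confirmed site-directed mutant, pcDNA3) co-transfected by lipofection with pGL4.33 luc2P/SRE reporter into HEK293 cells; 60,000 cells/well, switched to 1% FBS/DMEM after 5 h, overnight. Agonist test compounds (10 mM DMSO stocks) added for 5 h in serum-free DMEM, 37°C. Cells lysed 10 min at room temperature, luciferin injected, luminescence read immediately (RLU). EC50 from sigmoidal nonlinear regression.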

[2] = target: GPR55 Y3.32L (Homo sapiens, UniProt Q9Y2T6, Y101L); test: SRE luciferase assay, Y3.32L mutant; details: Y3.32L
GPR55 Y3.32L, sequence (Q9Y2T6 whole entry Y101L): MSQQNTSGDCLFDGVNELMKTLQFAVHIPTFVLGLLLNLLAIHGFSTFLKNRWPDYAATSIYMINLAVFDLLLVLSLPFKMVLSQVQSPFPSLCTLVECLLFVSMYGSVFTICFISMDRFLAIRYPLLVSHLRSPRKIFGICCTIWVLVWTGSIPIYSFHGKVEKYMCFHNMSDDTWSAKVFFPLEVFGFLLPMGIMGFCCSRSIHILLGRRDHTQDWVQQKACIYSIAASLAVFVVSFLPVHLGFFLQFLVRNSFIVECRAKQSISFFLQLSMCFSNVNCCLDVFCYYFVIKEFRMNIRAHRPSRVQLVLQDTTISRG
Procedure, shortened: as §1

[3] = target: GPR55 F6.55A (Homo sapiens, UniProt Q9Y2T6, F246A); test: SRE luciferase assay, F6.55A mutant; details: F6.55A
GPR55 F6.55A, sequence (Q9Y2T6 whole entry F246A): as the sequence (Q9Y2T6 whole entry Y101L) above, with L101Y, F246A counted along it
Procedure, shortened: as §1

[4] = target: GPR55 F6.55L (Homo sapiens, UniProt Q9Y2T6, F246L); test: SRE luciferase assay, F6.55L mutant; details: F6.55L
GPR55 F6.55L, sequence (Q9Y2T6 whole entry F246L): as the sequence (Q9Y2T6 whole entry Y101L) above, with L101Y, F246L counted along it
Procedure, shortened: as §1

[5] = target: GPR55 Q6.58M (Homo sapiens, UniProt Q9Y2T6, Q249M); test: SRE luciferase assay, Q6.58M mutant; details: Q6.58M
GPR55 Q6.58M, sequence (Q9Y2T6 whole entry Q249M): as the sequence (Q9Y2T6 whole entry Y101L) above, with L101Y, Q249M counted along it
Procedure, shortened: as §1

[6] = target: GPR55 C(10)A (Homo sapiens, UniProt Q9Y2T6, C10A); test: SRE luciferase assay, C; details: C(10)A
GPR55 C(10)A, sequence (Q9Y2T6 whole entry C10A): as the sequence (Q9Y2T6 whole entry Y101L) above, with C10A, L101Y counted along it
Procedure, shortened: as §1

[7] = target: GPR55 H(170)F (Homo sapiens, UniProt Q9Y2T6, H170F); test: SRE luciferase assay, H; details: H(170)F
GPR55 H(170)F, sequence (Q9Y2T6 whole entry H170F): as the sequence (Q9Y2T6 whole entry Y101L) above, with L101Y, H170F counted along it
Procedure, shortened: as §1

[8] = target: GPR55 C(260)A (Homo sapiens, UniProt Q9Y2T6, C260A); test: SRE luciferase assay, C; details: C(260)A
GPR55 C(260)A, sequence (Q9Y2T6 whole entry C260A): as the sequence (Q9Y2T6 whole entry Y101L) above, with L101Y, C260A counted along it
Procedure, shortened: as §1

[9] = target: GPR55 Q7.36A (Homo sapiens, UniProt Q9Y2T6, Q271A); test: SRE luciferase assay, Q7.36A mutant; details: Q7.36A
GPR55 Q7.36A, sequence (Q9Y2T6 whole entry Q271A): as the sequence (Q9Y2T6 whole entry Y101L) above, with L101Y, Q271A counted along it
Procedure, shortened: as §1

[10] = target: GPR55 Q7.36N (Homo sapiens, UniProt Q9Y2T6, Q271N); test: SRE luciferase assay, Q7.36N mutant; details: Q7.36N
GPR55 Q7.36N, sequence (Q9Y2T6 whole entry Q271N): as the sequence (Q9Y2T6 whole entry Y101L) above, with L101Y, Q271N counted along it
Procedure, shortened: as §1

[11] = target: GPR55 M3.36A (Homo sapiens, UniProt Q9Y2T6, M105A); test: SRE luciferase assay, M3.36A mutant; details: M3.36A
GPR55 M3.36A, sequence (Q9Y2T6 whole entry M105A): as the sequence (Q9Y2T6 whole entry Y101L) above, with L101Y, M105A counted along it
Procedure, shortened: as §1

[12] = target: GPR55 F6.48A (Homo sapiens, UniProt Q9Y2T6, F239A); test: SRE luciferase assay, F6.48A mutant; details: F6.48A
GPR55 F6.48A, sequence (Q9Y2T6 whole entry F239A): as the sequence (Q9Y2T6 whole entry Y101L) above, with L101Y, F239A counted along it
Procedure, shortened: as §1

[13] = target: GPR55 K2.60A (Homo sapiens, UniProt Q9Y2T6, K80A); test: SRE luciferase assay, K2.60A mutant
GPR55 K2.60A, sequence (Q9Y2T6 whole entry K80A): as the sequence (Q9Y2T6 whole entry Y101L) above, with K80A, L101Y counted along it
Procedure, shortened: as §1

[14] = target: GPR55 E3.29A (Homo sapiens, UniProt Q9Y2T6, E98A); test: SRE luciferase assay, E3.29A mutant; details: E3.29A
GPR55 E3.29A, sequence (Q9Y2T6 whole entry E98A): as the sequence (Q9Y2T6 whole entry Y101L) above, with E98A, L101Y counted along it
Procedure, shortened: as §1

[15] = target: GPR55 E3.29L (Homo sapiens, UniProt Q9Y2T6, E98L); test: SRE luciferase assay, E3.29L mutant; details: E3.29L
GPR55 E3.29L, sequence (Q9Y2T6 whole entry E98L): as the sequence (Q9Y2T6 whole entry Y101L) above, with E98L, L101Y counted along it
Procedure, shortened: as §1

GPR55 Y3.32F, sequence (Q9Y2T6 whole entry Y101F): as the sequence (Q9Y2T6 whole entry Y101L) above, with L101F counted along it

- SRE response compared with WT (in words) [3]: little to no effect
- SRE response compared with WT (in words) [4]: little to no effect
- SRE response compared with WT (in words) [6]: right shifted curves
- SRE response compared with WT (in words) [8]: right shifted curves
- SRE response compared with WT (in words) [9]: little to no effect
- SRE response compared with WT (in words) [10]: little to no effect
Substance: l-α-lysophosphatidylinositol [LPI]
- SRE response compared with WT (in words) [1]: right shifted curves; also recorded: reduced signaling
- SRE response compared with WT (in words) [2]: right shifted curves; also recorded: reduced signaling
- SRE response compared with WT (in words) [5]: little to no effect; also recorded: essentially no effect
- SRE response compared with WT (in words) [7]: right shifted curves; also recorded: reduced signaling
- SRE response compared with WT (in words) [11]: right shifted curves; also recorded: reduces LPI's ability to signal
- SRE response compared with WT (in words) [12]: right shifted curves; also recorded: reduces LPI's ability to signal
- SRE response compared with WT (in words) [13]: did not show any LPI-induced responses; also recorded: loss of function
- SRE response compared with WT (in words) [14]: slight response at high concentrations of LPI; also recorded: loss of function
- SRE response compared with WT (in words) [15]: slight response at high concentrations of LPI
